This is an account of results in ChEMBL document CHEMBL1932985, “Identification of biaryl sulfone derivatives as antagonists of the histamine H₃ receptor: discovery of (R)-1-(2-(4'-(3-methoxypropylsulfonyl)biphenyl-4-yl)ethyl)-2-methylpyrrolidine (APD916)” (Bioorg Med Chem Lett, 2012).

A short description of data set [1]: Oral bioavailability in Sprague-Dawley rat at 1 mg/kg by LC-MS/MS analysis. Type of data set: ADME, organism-based. Conditions: in vivo. The gist of the method: (§1)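 Rat PK after IV and PO dosing; plasma Cmax, Tmax, IV half-life and Vss determined; oral bioavailability from AUCpo/AUCiv. Metabolite exposure determined after a 3 mg/kg PO parent dose.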
Data set [2] is described as follows: Ratio of drug level in brain to plasma in Sprague-Dawley rat at 1 mg/kg, po and iv after 0.75 to 3 hrs by LC-MS/MS analysis. Type of data set: ADME, organism-based. The arrangement: dose 1 mg/kg, route oral. Conditions: read-out: BPR. The gist of the method:
(§2)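 Brain (µg/mg) and plasma (µg/mL) levels were measured after oral dosing, with three rats per time point. The b/p ratio was the mean of the nine individual ratios.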

A further data set has as its target Histamine H3 receptor (Rattus norvegicus, UniProt Q9QYN8). The data set can be described thus: Displacement of N-[3H]-methylhistamine from histamine H3 receptor in rat cortex membranes. Type of data set: cell membranes, Membrane.
Data set [3] can be described thus: Tmax in Sprague-Dawley rat at 1 mg/kg, po and iv by LC-MS/MS analysis. Type of data set: ADME, organism-based. Also on record: dose 1 mg/kg, route oral. Conditions: in vivo. The gist of the method:
(§3)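 Rats were given the compound both IV and PO in a routine PK study. Tmax came from the PO arm and Vss from the IV arm.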

Data set [4] can be described thus: Cmax in Sprague-Dawley rat plasma at 1 mg/kg, po and iv by LC-MS/MS analysis. Type of data set: ADME, organism-based. Also on record: dose 1 mg/kg, route oral. Put shortly: as §1
The nature of data set [5]: Half life in Sprague-Dawley rat at 1 mg/kg, iv by LC-MS/MS analysis. The class given is ADME, organism-based. The arrangement: dose 1 mg/kg, route intravenous. The following applies: in vivo. The gist of the method:
as §1

In data set [6] the test system is Rattus norvegicus. In words: Volume of distribution at steady state in Sprague-Dawley rat at 1 mg/kg, po and iv by LC-MS/MS analysis. The class given is ADME, organism-based. The arrangement: dose 1 mg/kg, route oral. Conditions: in vivo. Put shortly:
as §3

In data set [7] the test system is Rattus norvegicus. The data set can be described thus: Inhibition of RAMH-induced dipsogenia in po dosed Sprague-Dawley rat administered 30 mins prior to RAMH challenge measured up to 20 mins. The class given is functional. The following applies: read-out: MED. The gist of the method:
(§4)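 Rats given compound orally 0.5 h (or, for duration of action, at selected times up to 6 h) before RAMH 10 mg/kg SC; water consumed over 20 min measured. Screening doses 1 or 0.3 mg/kg PO, also 0.1 mg/kg; duration study at 0.6 mg/kg PO. MED = minimum dose fully inhibiting drinking; means ± SEM.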

Data set [8] in a line: Solubility of the compound in water. The class given is physicochemical.
In data set [9] the target is Histamine H2 receptor (Homo sapiens) (UniProt P25021). The data set can be described thus: Binding affinity to H2 receptor at 10 uM relative to control. The gist of the method:
(§5)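 Broad binding panel of 80 receptors, including histamine H1, H2 and H4, with compound tested at 10 µM; binding expressed as percent of control.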

The test system of data set [10] is Rattus norvegicus. The data set can be described thus: Effect on sleep-awake cycle in EEG/EMG Sprague-Dawley rat model assessed as increase in wakefulness at 0.6 mg/kg, po measured for 4 hrs. The class given is functional, organism-based. Also on record: dose 0.6 mg/kg. Put shortly:
(§6)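 Rats with chronically implanted cortical electrodes dosed orally (0.6 mg/kg; dose-response also run) during subjective night, about four hours after lights on; wake time recorded over 8 h versus vehicle and assessed over first 1, 2 and 4 h; means ± SEM.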

Data set [11] concerns the target Histamine H1 receptor (Homo sapiens) (UniProt P35367). In words: Binding affinity to H1 receptor at 10 uM relative to control. Put shortly: as §5
In data set [12] the test system is Rattus norvegicus. The data set can be described thus: Effect on sleep-awake cycle in EEG/EMG Sprague-Dawley rat model assessed as increase in wakefulness at 0.3 mg/kg, po measured for 2 hrs. The class given is functional, organism-based. Also on record: dose 0.3 mg/kg. The gist of the method: as §6
Data set [13] has as its target Histamine H4 receptor (Homo sapiens) (UniProt Q9H3N8). In words: Binding affinity to H4 receptor at 10 uM relative to control. Put shortly:
as §5

In data set [14] the test system is Rattus norvegicus. The data set can be described thus: Inhibition of RAMH-induced dipsogenia in Sprague-Dawley rat at 0.6 mg/kg, po administered 30 mins prior to RAMH challenge measured up to 20 mins. Also on record: dose 0.6 mg/kg. The class given is functional, organism-based. Put shortly: as §4
The test system of data set [15] is Rattus norvegicus. In words: Inhibition of RAMH-induced dipsogenia in Sprague-Dawley rat at 0.1 mg/kg, po administered 30 mins prior to RAMH challenge measured up to 20 mins. Also on record: dose 0.1 mg/kg. Type of data set: functional, organism-based. The gist of the method: as §4
In data set [16] the test system is Rattus norvegicus. In words: Inhibition of RAMH-induced dipsogenia in Sprague-Dawley rat at 0.6 mg/kg, po administered 1 hr prior to RAMH challenge measured up to 20 mins. Type of data set: functional, organism-based. The arrangement: dose 0.6 mg/kg. Put shortly:
as §4

Data set [17] relates to Rattus norvegicus. In words: Effect on sleep-awake cycle in EEG/EMG Sprague-Dawley rat model assessed as increase in wakefulness at 0.3 mg/kg, po measured for 1 hr. The class given is functional, organism-based. Also on record: dose 0.3 mg/kg. Put shortly:
as §6

Data set [18] concerns Rattus norvegicus. The data set can be described thus: Effect on sleep-awake cycle in EEG/EMG Sprague-Dawley rat model assessed as increase in wakefulness at 0.6 mg/kg, po measured for 2 hrs. Also on record: dose 0.6 mg/kg. The class given is functional, organism-based. The gist of the method: as §6
Data set [19] is described as follows: Oral bioavailability in Sprague-Dawley rat at 3 mg/kg by LC-MS/MS analysis. The class given is ADME, organism-based. Conditions: in vivo. Put shortly: as §1
In data set [20] the test system is Rattus norvegicus. In words: Volume of distribution at steady state in Sprague-Dawley rat at 3 mg/kg, po and iv by LC-MS/MS analysis. Type of data set: ADME, organism-based. The arrangement: dose 3 mg/kg, route oral. The following applies: in vivo. Put shortly: as §3
A short description of data set [21]: Cmax in Sprague-Dawley rat plasma at 3 mg/kg, po and iv by LC-MS/MS analysis. The class given is ADME, organism-based. The arrangement: dose 3 mg/kg, route oral. Put shortly: as §1
The nature of data set [22]: Half life in Sprague-Dawley rat at 3 mg/kg, iv by LC-MS/MS analysis. Type of data set: ADME, organism-based. Also on record: dose 3 mg/kg, route intravenous. The following applies: in vivo. The gist of the method: as §1
A short description of data set [23]: Ratio of drug level in brain to plasma in Sprague-Dawley rat at 3 mg/kg, po and iv after 0.75 to 3 hrs by LC-MS/MS analysis. The class given is ADME, organism-based. The arrangement: dose 3 mg/kg, route oral. The following applies: read-out: BPR. Put shortly:
as §2

Data set [24] is described as follows: Tmax in Sprague-Dawley rat at 3 mg/kg, po and iv by LC-MS/MS analysis. The following applies: in vivo. The class given is ADME, organism-based. Also on record: dose 3 mg/kg, route oral. The gist of the method:
as §3

Active and inactive are the calls of the source. Where only a bound is given, the exact number is not on record here.

Histamine H3 receptor, sequence (Q9QYN8 whole entry): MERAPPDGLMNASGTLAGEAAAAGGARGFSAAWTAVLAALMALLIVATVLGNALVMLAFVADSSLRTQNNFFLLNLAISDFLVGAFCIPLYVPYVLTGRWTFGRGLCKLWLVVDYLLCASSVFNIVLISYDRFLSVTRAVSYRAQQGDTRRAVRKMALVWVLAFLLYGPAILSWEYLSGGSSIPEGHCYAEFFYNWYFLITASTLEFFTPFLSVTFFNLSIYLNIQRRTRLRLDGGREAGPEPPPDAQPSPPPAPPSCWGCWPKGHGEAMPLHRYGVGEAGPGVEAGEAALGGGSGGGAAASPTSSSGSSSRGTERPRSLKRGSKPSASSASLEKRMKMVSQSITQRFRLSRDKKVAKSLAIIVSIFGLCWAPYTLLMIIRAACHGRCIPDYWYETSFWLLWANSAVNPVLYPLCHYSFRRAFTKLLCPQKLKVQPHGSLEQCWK
Histamine H4 receptor (Homo sapiens), sequence (Q9H3N8 whole entry): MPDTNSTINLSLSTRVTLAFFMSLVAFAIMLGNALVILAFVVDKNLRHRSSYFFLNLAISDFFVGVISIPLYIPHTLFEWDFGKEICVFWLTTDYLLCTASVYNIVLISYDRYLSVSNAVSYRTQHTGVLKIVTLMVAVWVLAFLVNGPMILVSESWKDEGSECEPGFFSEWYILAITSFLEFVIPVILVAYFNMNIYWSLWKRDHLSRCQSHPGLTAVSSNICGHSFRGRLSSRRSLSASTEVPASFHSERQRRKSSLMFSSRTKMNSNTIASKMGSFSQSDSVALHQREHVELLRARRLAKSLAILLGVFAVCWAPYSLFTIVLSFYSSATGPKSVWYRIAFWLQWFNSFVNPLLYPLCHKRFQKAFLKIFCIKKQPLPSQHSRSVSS
Histamine H2 receptor (Homo sapiens), sequence (P25021 whole entry): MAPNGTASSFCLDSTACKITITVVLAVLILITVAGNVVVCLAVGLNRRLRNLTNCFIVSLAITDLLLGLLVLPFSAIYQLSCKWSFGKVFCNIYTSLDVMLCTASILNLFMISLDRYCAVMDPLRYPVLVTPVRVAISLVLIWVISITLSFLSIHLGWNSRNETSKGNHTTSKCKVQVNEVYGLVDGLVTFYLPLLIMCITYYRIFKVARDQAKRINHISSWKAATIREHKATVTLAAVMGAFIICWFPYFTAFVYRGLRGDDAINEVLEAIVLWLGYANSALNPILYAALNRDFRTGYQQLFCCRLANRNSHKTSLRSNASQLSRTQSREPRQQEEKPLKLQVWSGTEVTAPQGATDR
Histamine H1 receptor (Homo sapiens), sequence (P35367 whole entry): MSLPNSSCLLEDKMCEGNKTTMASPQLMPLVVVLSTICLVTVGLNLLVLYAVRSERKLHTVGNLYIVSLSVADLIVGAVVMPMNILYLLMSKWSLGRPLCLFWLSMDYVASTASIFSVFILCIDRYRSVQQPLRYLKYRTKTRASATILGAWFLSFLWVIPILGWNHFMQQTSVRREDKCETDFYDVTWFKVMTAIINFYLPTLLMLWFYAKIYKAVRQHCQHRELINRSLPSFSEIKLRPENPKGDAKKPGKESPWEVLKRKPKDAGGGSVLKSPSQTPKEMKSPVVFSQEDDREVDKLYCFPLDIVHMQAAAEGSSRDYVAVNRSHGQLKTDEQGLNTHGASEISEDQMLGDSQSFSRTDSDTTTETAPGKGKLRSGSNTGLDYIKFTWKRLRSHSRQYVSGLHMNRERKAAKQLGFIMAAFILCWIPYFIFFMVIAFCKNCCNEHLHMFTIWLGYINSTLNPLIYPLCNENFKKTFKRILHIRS

As to `C[C@@H]1CCCN1CCc1ccc(-c2ccc(S(=O)(=O)CCO)cc2)cc1`, in data set [1], the bioavailability (usually dose-corrected exposure relative to a reference, in per cent) stood at 53.6%. Also, the Kp in data set [2] is 0.72. On Histamine H3 receptor, the Ki (commonly a measure of affinity in units of concentration, obtained from inhibition or displacement) is 1.2 nM. For the same compound, the time to peak (Tmax) (in general, the time from dosing to the highest level) in data set [3] turned out to be 30 min. The highest level in [4] (Cmax) was 122 ng/mL. Moreover, the half-life – broadly, the time needed for the level to fall by half in the phase considered – in data set [5] was 192 min. In the data set on Rattus norvegicus [6], this compound showed a Vdss of 5 L/kg. For the same compound, the minimal effective dose in the data set on Rattus norvegicus [7] came to 1 mg/kg.
For the compound `COCCCS(=O)(=O)c1ccc(-c2ccc(CCN3CCC[C@H]3C)cc2)cc1.O=C(O)CC(O)(CC(=O)O)C(=O)O`, the solubility – broadly, how much of the substance goes into solution per volume – in [8] was > 150 mg/mL.
As for `C[C@@H]1CCCN1CCc1ccc(-c2ccc(S(=O)(=O)CC3CCCCO3)cc2)cc1` (some centres undefined), at Histamine H3 receptor, the Ki is 0.2 nM.
`COCCCS(=O)(=O)c1ccc(-c2ccc(CCN3CCC[C@H]3C)cc2)cc1`: the inhibition in data set [9], in data set [11] and in data set [13] was < 50% in each case. Also, the result with Rattus norvegicus [10] and with Rattus norvegicus [12] was inactive. Further, the inhibition entry in the data set on Rattus norvegicus [14] and in the data set with Rattus norvegicus [16] was “Active” throughout. Further, the inhibition (as a rule, how much of the control response was suppressed) in the data set with Rattus norvegicus [15] was “inactive”. Besides, the result with Rattus norvegicus [17] and in the data set on Rattus norvegicus [18] was Active.
On to `CCS(=O)(=O)c1ccc(-c2ccc(CCN3CCC[C@H]3C)cc2)cc1`, for which, in data set [19], the bioavailability stood at 46%. For the same compound, the Vdss in the data set on Rattus norvegicus [20] came out at 14.3 L/kg. This compound also showed a Ki on Histamine H3 receptor of 0.9 nM. Also, in data set [21], the peak level (Cmax) was 57 ng/mL. In data set [22], this compound had a half-life of 84 min. In addition, the Kp in [23] turned out to be 1.75. For the same compound, the time to peak (Tmax) in data set [24] is 18 min. Also, in the data set with Rattus norvegicus [7], the minimal effective dose was determined as 0.3 mg/kg.
Turning to `C[C@@H]1CCCN1CCc1ccc(-c2ccc(S(=O)(=O)C3CCCC3)cc2)cc1`, the Ki at Histamine H3 receptor was 1 nM.
As for `COCCS(=O)(=O)c1ccc(-c2ccc(CCN3CCC[C@@H]3C)cc2)cc1`, the affinity at Histamine H3 receptor, expressed as Ki, was 13.2 nM.
`COCCS(=O)(=O)c1ccc(-c2ccc(CCN3CCC[C@H]3C)cc2)cc1`: the inhibition entry with Rattus norvegicus [14] and with Rattus norvegicus [16] was “Active” in each case. Further, the inhibition result in the data set with Rattus norvegicus [15] is “inactive”.
`CC(C)S(=O)(=O)c1ccc(-c2ccc(CCN3CCC[C@H]3C)cc2)cc1` gave a Ki at Histamine H3 receptor of 2.65 nM.
